The nature of data set [1]: melting temperature; fluorescence melt of hairpins on a sequencing array, two-state fit, raised by 9.35 °C to match UV melts. The settings on record: sodium 0.088 M. In a few lines: (§1)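 Folding enthalpy and melting temperature come from bootstrapped two-state fits to Cy3 fluorescence of library hairpins carrying annealed Cy3 and quencher oligos on a sequenced MiSeq flow cell. Imaging was done in 50 mM Na-HEPES pH 8.0, 25 mM NaCl, stepping by 2.5 °C up to 60 °C, and signals were normalised to pre-quench Cy3 and to control constructs. Results of four replicates were combined by inverse variance, and fitted temperatures were raised by 9.35 °C to match UV melts.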

Data set [2] can be described thus: folding enthalpy; higher = less favourable; fluorescence melt of hairpins on a sequencing array, two-state fit. The conditions noted are these: sodium 0.088 M. In a few lines:
as §1

For GATCATTTTGATGATC ((((((....)))))), the Tm in data set [1] turned out to be 49.5 °C. In data set [2], the folding enthalpy is -51.2 kcal/mol.
In the case of GATCATTTTTATGATC ((((((....)))))), the Tm in data set [1] came to 49.1 °C. For the same sequence, the folding enthalpy in data set [2] is -40 kcal/mol.
As for GATCCAAACTTGGATC ((((((....)))))), in data set [1], the Tm is 53.1 °C. The folding enthalpy in data set [2] is -39.4 kcal/mol.
As for GATCCAAATATGGATC ((((((....)))))), in data set [1], the Tm is 49.4 °C. The folding enthalpy in data set [2] was -34.1 kcal/mol.
Taken in the same sequence, the figures for GATCCAACAGTGGATC ((((((....)))))) were 47.1 °C and -32.1 kcal/mol.
Take GATCCAACGTTGGATC ((((((....)))))): in data set [1], the Tm is 55.6 °C. Also, the folding enthalpy in data set [2] was -58.1 kcal/mol.
Taken in the same sequence, the figures for GATCCAAGCATGGATC ((((((....)))))) were 51.8 °C and -41.2 kcal/mol.
In the same order, the values of GATCCAAGGTGGATC ((((((...)))))) are 51.1 °C and -32.6 kcal/mol.
Taken in the same sequence, the figures for GATCCAAGTTGGATC ((((((...)))))) were 49.1 °C and -35.7 kcal/mol.
As for GATCCAATACTGGATC ((((((....)))))), the Tm in data set [1] amounted to 48.6 °C. In addition, in data set [2], the folding enthalpy was -40 kcal/mol.
For GATCCAATATTGGATC ((((((....)))))), the Tm in data set [1] was found to be 52.2 °C. The folding enthalpy in data set [2] was -41.7 kcal/mol.
Taken in the same sequence, the figures for GATCCAATGTTGGATC ((((((....)))))) were 52.6 °C and -35 kcal/mol.
For the sequence GATCCACAAATGGATC ((((((....)))))), the Tm in data set [1] is 47.5 °C. Further, the folding enthalpy in data set [2] was -32.9 kcal/mol.
Taken in the same sequence, the figures for GATCCACAACTGGATC ((((((....)))))) were 47 °C and -34.5 kcal/mol.
On to GATCCACAGATGGATC ((((((....)))))), for which the Tm in data set [1] is 49 °C. Further, the folding enthalpy in data set [2] was -38.6 kcal/mol.
In the same order, the values of GATCCACATATGGATC ((((((....)))))) are 50.6 °C and -41.2 kcal/mol.
Taken in the same sequence, the figures for GATCCACATGTGGATC ((((((....)))))) were 62.1 °C and -41 kcal/mol.
GATCCACCCCTGGATC ((((((....)))))): the Tm in data set [1] is 49.9 °C. Also, the folding enthalpy in data set [2] was -37.2 kcal/mol.
In the same order, the values of GATCCACCGATGGATC ((((((....)))))) are 49.2 °C and -36.7 kcal/mol.
In the same order, the values of GATCCACCGCTGGATC ((((((....)))))) are 50 °C and -39.8 kcal/mol.
Taken in the same sequence, the figures for GATCCACCTATGGATC ((((((....)))))) were 50.1 °C and -41.4 kcal/mol.
Regarding GATCCACGACTGGATC ((((((....)))))), the Tm in data set [1] was 48.8 °C. Moreover, in data set [2], the folding enthalpy is -31.4 kcal/mol.
In the same order, the values of GATCCACGAGTGGATC ((((((....)))))) are 62.8 °C and -39.8 kcal/mol.
With GATCCACGGCTGGATC ((((((....)))))), the Tm in data set [1] came to 50.5 °C. For the same sequence, the folding enthalpy in data set [2] is -39.1 kcal/mol.
GATCCACGGGTGGATC ((((((....)))))): the Tm in data set [1] came to 58.8 °C. For the same sequence, the folding enthalpy in data set [2] is -39.6 kcal/mol.
On to GATCCACGTTTGGATC ((((((....)))))), for which the Tm in data set [1] is 50.5 °C. The folding enthalpy in data set [2] was -34.6 kcal/mol.
Taken in the same sequence, the figures for GATCCACTGATGGATC ((((((....)))))) were 50.4 °C and -38.5 kcal/mol.
Taken in the same sequence, the figures for GATCCACTGTGGATC ((((((...)))))) were 51.6 °C and -39.4 kcal/mol.
As to GATCCACTGTTGGATC ((((((....)))))), in data set [1], the Tm turned out to be 49.9 °C. The folding enthalpy in data set [2] was -30.4 kcal/mol.
Regarding GATCCAGACCTGGATC ((((((....)))))), the Tm in data set [1] was found to be 54.6 °C. For the same sequence, in data set [2], the folding enthalpy was -44.8 kcal/mol.
GATCCAGAGTTGGATC ((((((....)))))): the Tm in data set [1] came to 49.2 °C. Further, the folding enthalpy in data set [2] is -39.8 kcal/mol.
In the case of GATCCAGATCTGGATC ((((((....)))))), the Tm in data set [1] stood at 54.3 °C. For the same sequence, the folding enthalpy in data set [2] was -48 kcal/mol.
In the same order, the values of GATCCAGGATGGATC ((((((...)))))) are 57.8 °C and -40.5 kcal/mol.
In the same order, the values of GATCCAGGGATGGATC ((((((....)))))) are 53.3 °C and -38.9 kcal/mol.
Regarding GATCCAGGGTGGATC ((((((...)))))), the Tm in data set [1] is 49.3 °C. Besides, in data set [2], the folding enthalpy was -31.5 kcal/mol.
Taken in the same sequence, the figures for GATCCAGTAATGGATC ((((((....)))))) were 58.7 °C and -34.2 kcal/mol.
In the same order, the values of GATCCAGTACTGGATC ((((((....)))))) are 57.1 °C and -47.2 kcal/mol.
Taken in the same sequence, the figures for GATCCAGTCGTGGATC ((((((....)))))) were 52.8 °C and -35.9 kcal/mol.

Source of the values: the array DNA melting data of Ke et al. (doi:10.1101/2024.01.08.574731).
